In ChEMBL document CHEMBL2331335, “Synthesis of hemslecin A derivatives: a new class of hepatitis B virus inhibitors” (Bioorg Med Chem Lett, 2013):

Assays:
[1] = Selectivity index, ratio of CC50 for human HepG2.2.15 cells to IC50 for HBV infected in human HepG2.2.15 cells assessed as inhibition of viral surface antigen production; type: functional
Outline: (§1)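 Selectivity index was calculated as CC50 (HepG 2.2.15 cytotoxicity) divided by IC50 for the given marker (HBV DNA replication, HBeAg or HBsAg), all measured in HepG 2.2.15 cells.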

Hepatitis B virus [2] = assay: Antiviral activity against HBV infected in human HepG2.2.15 cells assessed as inhibition of viral e antigen production; type: functional, organism-based; settings: HepG2 2.2.15
Outline: (§2)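 Assayed in HBV-producing HepG 2.2.15 cells, with tenofovir as positive control. HBsAg, HBeAg and HBV DNA replication were each measured, and IC50 was taken as the compound concentration giving 50% inhibition of the given marker.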

[3] = Selectivity index, ratio of CC50 for human HepG2.2.15 cells to IC50 for HBV infected in human HepG2.2.15 cells assessed as inhibition of viral e antigen production; type: functional; outline: as §1
Hepatitis B virus [4] = assay: Antiviral activity against HBV infected in human HepG2.2.15 cells assessed as inhibition of viral surface antigen production; type: functional, organism-based; settings: HepG2 2.2.15; outline: as §2
[5] = Selectivity index, ratio of CC50 for human HepG2.2.15 cells to IC50 for HBV infected in human HepG2.2.15 cells assessed as inhibition of viral DNA replication; type: functional; outline: as §1
[6] = Cytotoxicity against human HepG2.2.15 cells; type: cell-based, HepG2 2.2.15
Outline: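 Cytotoxicity was tested in HepG 2.2.15 cells alongside the anti-HBV assay. CC50 was taken as the compound concentration required to destroy 50% of the cells.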

Hepatitis B virus [7] = assay: Antiviral activity against HBV infected in human HepG2.2.15 cells assessed as inhibition of viral DNA replication; type: functional, organism-based; settings: HepG2 2.2.15; outline: as §2

IC50 (Hepatitis B virus [2]) [µM]	IC50 (Hepatitis B virus [4]) [µM]	IC50 (Hepatitis B virus [7]) [µM]	SMILES	Ratio CC50/IC50 [1]	Ratio CC50/IC50 [3]	Ratio CC50/IC50 [5]	CC50 [6] [µM]
46.7	22.4	9.8	CC(=O)O[C@H]1C[C@@H]2C(=CC[C@@H]3[C@@]2(C)C(=O)C[C@]2(C)[C@@H]([C@@](C)(O)C(=O)CCC(C)(C)OC(C)=O)[C@H](O)C[C@@]32C)C(C)(C)[C@@H]1OC(C)=O	24.3	11.7	55.6	546
17	18.4	3.1	CCC(=O)O[C@@H]1[C@@H](O)C[C@@H]2C(=CC[C@@H]3[C@@]2(C)C(=O)C[C@]2(C)[C@@H]([C@@](C)(O)C(=O)CCC(C)(C)OC(C)=O)[C@H](O)C[C@@]32C)C1(C)C	5.5	5.9	31.9	100
